From ChEMBL document CHEMBL1123531, “1,2-bis(arylsulfonyl)hydrazines. 2. The influence of arylsulfonyl and aralkylsulfonyl substituents on antitumor and alkylating activity” (1986)
Several values for one entry are separate records, joined by “and”; a condition that tells them apart may be missing. Equal entries are not always repeated.

Columns and labels:
Mus musculus [1] = assay: (§1) Compound was evaluated for the antitumor activity against L1210 leukemia in mice at 100 mg/kg dose; format: functional
Procedure, shortened: (§2)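 CDF1 mice, 10^5 L1210 ascites cells implanted ip (from 7-day donor tumors, saline-diluted). Dosed ip once daily for 6 days from 24 h post-implant, 50-150 mg/kg, as Tween 80/saline suspension. Five mice per group, vehicle-treated controls. Read-out: % T/C, mean survival of treated/control ×100.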

Mus musculus [2] = assay: Compound was evaluated for the antitumor activity against L1210 leukemia in mice at 50 mg/kg dose; format: functional
Procedure, shortened: (§3)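 L1210 ascites leukemia serially passaged in CDF1 mice; 10^5 cells implanted ip. Compounds homogenized in drops of 20% aqueous Tween 80, brought to volume with isotonic saline, given ip as fine suspensions once daily for 6 consecutive days starting 24 h after implantation. Five mice per group; vehicle controls. Endpoint: % T/C = mean survival treated/control × 100; body-weight change tracked toxicity.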

Mus musculus [3] = assay: Compound was evaluated for the antitumor activity against L1210 leukemia in mice at 150 mg/kg dose; format: functional; procedure, shortened: as §3
Mus musculus [4] = species on record: Mus musculus; assay: Compound was evaluated for the antineoplastic activity against L1210 leukemia in mice.; format: functional; procedure, shortened: as §2
Mus musculus [5] = assay: Compound was evaluated for the antitumor activity as average change in body weight against L1210 leukemia in mice at 100 mg/kg dose; format: functional
Procedure, shortened: (§4)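 CDF1 mice carrying ip L1210 ascites (10^5 cells), dosed ip daily for 6 consecutive days starting 24 h after implant, in Tween 80/isotonic saline suspension. Five mice per group. Toxicity taken as mean percent body weight change from start to end of therapy.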

Mus musculus [6] = assay: Compound was evaluated for the antitumor activity as average change in body weight against L1210 leukemia in mice at 150 mg/kg dose; format: functional; procedure, shortened: as §4
Mus musculus [7] = assay: Compound was evaluated for the antitumor activity as average change in body weight against L1210 leukemia in mice at 50 mg/kg dose; format: functional; procedure, shortened: as §4
[8] = Compound was evaluated for relative alkylating activity
Mus musculus [9] = assay: as §1; format: functional; procedure, shortened: as §3; remark: listed apart in the source
Mus musculus [10] = assay: Compound was evaluated for the antitumor activity as average change in body weight against L1210 leukemia in mice 100 mg/kg dose; format: functional; procedure, shortened: as §4
Mus musculus [11] = assay: Compound was evaluated for the antitumor activity as average change in body weight against L1210 leukemia in mice 150 mg/kg dose; format: functional; procedure, shortened: as §4

For COc1ccc(S(=O)(=O)NN(C)S(=O)(=O)c2ccc(C)cc2)cc1, the T/C (Mus musculus [1]) was 162%, the T/C (Mus musculus [2]) was 116% and the Average survival time (Mus musculus [2]; 50 mg/kg) was 15 days and 13.2 days. For the same compound, the T/C (Mus musculus [3]) was 143%, the “Max T/C” value (Mus musculus [4]) was 162% and the “Average change in weight” value (Mus musculus [5]) was 7.8%. For the same compound, the “Average change in weight” value (Mus musculus [6]) was 2.9%, the “Average change in weight” value (Mus musculus [7]) was 7.7% and the Relative activity [8] was 91.

In the case of CN(NC(=O)c1ccccc1)C(=O)c1ccccc1, the “Max T/C” value (Mus musculus [4]) is reported as 97% and the Relative activity [8] is reported as 10.

In the case of Cc1ccc(S(=O)(=O)NN(C)S(=O)(=O)c2ccc(Cl)cc2)cc1, the Average survival time (Mus musculus [9]) is reported as 13 days, the Average survival time (Mus musculus [3]) is reported as 10 days and the “Max T/C” value (Mus musculus [4]) is reported as 141%. The “Average change in weight” value (Mus musculus [5]) was 5.5%, the “Average change in weight” value (Mus musculus [6]) was -4.6% and the “Average change in weight” value (Mus musculus [7]) was 5.1%. It also gave a Relative activity [8] of 163.

In the case of Cc1ccc(S(=O)(=O)N(C)NS(=O)(=O)c2ccccc2)cc1, the Average survival time (Mus musculus [2]) is reported as 15 days, the T/C (Mus musculus [2]) is reported as 162% and the “Max T/C” value (Mus musculus [4]) is reported as 162%. For the same compound, the “Average change in weight” value (Mus musculus [10]) was 5.4%, the “Average change in weight” value (Mus musculus [11]) was -1.7% and the “Average change in weight” value (Mus musculus [7]) was 2%. For the same compound, the Relative activity [8] was 112.

Work on CN(NS(=O)(=O)c1ccc(Cl)cc1)S(=O)(=O)c1ccc(Cl)cc1 yielded a Relative activity [8] of 190.

In the case of COc1ccc(S(=O)(=O)N(C)NS(=O)(=O)c2ccc(C)cc2)cc1, the “Max T/C” value (Mus musculus [4]) is reported as 113%, the “Average change in weight” value (Mus musculus [5]) is reported as 14.8% and the “Average change in weight” value (Mus musculus [6]) is reported as 9.8%. The “Average change in weight” value (Mus musculus [7]) was 12.6% and the Relative activity [8] was 85.

In the case of Cc1ccc(S(=O)(=O)N(C)NS(=O)(=O)c2ccc(Cl)cc2)cc1, the T/C (Mus musculus [2]) is reported as 188%, the T/C (Mus musculus [3]) is reported as 121% and the “Max T/C” value (Mus musculus [4]) is reported as 188%. The “Average change in weight” value (Mus musculus [5]) was 10%, the “Average change in weight” value (Mus musculus [6]) was 6% and the “Average change in weight” value (Mus musculus [7]) was 3.7%. It also gave a Relative activity [8] of 126.

O=S(=O)(NNS(=O)(=O)c1ccccc1)c1ccccc1 showed a Relative activity [8] of 0.

Compound Cc1ccc(S(=O)(=O)N(C)NS(=O)(=O)Cc2ccccc2)cc1 has a Relative activity [8] of 136.

Work on Cc1ccc(S(=O)(=O)NN(C)S(=O)(=O)c2ccc(C)cc2)cc1 yielded a Relative activity [8] of 100.
